Reference: the RNAGym collection of RNA variant scans (doi:10.1002/anie.201605470)

B1: Osa-1-4 twister ribozyme (parent)
chain: CCGCCUAACACUGCCAAUGCCGGUCCCAAGCCCGGAUAAAAGUGGAGGGGGCGG

Variants of: B1
Experiment: self-cleavage, relative activity (ratio to wild type); higher = more cleavage; co-transcriptional
In short: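 For each read, cleavage status was taken from whether upstream sequence was present. The reads came from an Oryza sativa twister ribozyme of 54 nucleotides, whose DNA template was synthesised with 97 % wild-type base and 1 % of each other base at the 48 positions downstream of the cleavage site. The template was transcribed in vitro at 37 °C for 2 h with co-transcriptional self-cleavage, and the RNA was reverse-transcribed using a template-switching oligonucleotide, PCR-amplified and deep-sequenced. Relative activity is the fraction cleaved normalised to wild type.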

In order of falling self-cleavage:
1. U24C U37G  0.55
2. U24C U37C  0.51
3. U24C U37A  0.45
4. G23U U37G  0.19
5. C25A G35A  0.18
6. G23U  0.18
7. G23U U37C  0.16
8. G23U U37A  0.14
9. C25A G44C  0.1
10. C25A G35U  0.09
11. U24C U43A  0.08
12. G23C U37C  0.07
13. G23U U43G  0.07
14. C25A C33U  0.07
15. C25A G42A  0.06
16. C25A C27A  0.06
17. G23U G53U  0.06
18. G23U G53A  0.06
19. U24C U43C  0.06
20. C25A G44U  0.06
21. C25A G23A  0.06
22. G23C G50U  0.05
23. G23C G51A  0.05
24. G23C U37G  0.05
25. U24C U43G  0.05
26. G23U U12A  0.05
27. G23U U12G  0.05
28. C25A G35C  0.05
29. C25A G44A  0.05
30. C25A C33A  0.05
31. G23U G35U  0.05
32. G23U G35C  0.05
33. C25A G42C  0.04
34. G23C G50A  0.04
35. G23C G50C  0.04
36. G23C U37A  0.04
37. G23C U12G  0.04
38. G23C U12C  0.04
39. G23C U12A  0.04
40. G23U U43A  0.04
41. G23U U43C  0.04
42. U24G U37A  0.04
43. U24G U37G  0.04
44. G23U U12C  0.04
45. G23U G35A  0.04
46. G23C G49U  0.03
47. G23C G49A  0.03
48. G23C G47U  0.03
49. G23C G47A  0.03
50. G23C G47C  0.03
51. C25A G13A  0.03
52. C25A G42U  0.03
53. C25A C27U  0.03
54. C25A C27G  0.03
55. C25A G45C  0.03
56. C25A G45U  0.03
57. C25A G45A  0.03
58. G23C G51U  0.03
59. G23C G51C  0.03
60. G23C G45U  0.03
61. G23C G45C  0.03
62. G23U G53C  0.03
63. G23U G49C  0.03
64. G23U G49U  0.03
65. G23U G49A  0.03
66. G23U G48C  0.03
67. G23U G48U  0.03
68. G23U G30C  0.03
69. C25A G23U  0.03
70. G23C G49C  0.02
71. G23C G48U  0.02
72. G23C G48C  0.02
73. G23C G48A  0.02
74. C25A G13U  0.02
75. C25A G13C  0.02
76. C25A G30A  0.02
77. C25A G30U  0.02
78. C25A G30C  0.02
79. U24G U37C  0.02
80. G23U G48A  0.02
81. C25A C33G  0.02
82. G23U G30A  0.02
83. G23U G30U  0.02
84. C25A G23C  0.02
